Results reported in ChEMBL document CHEMBL1130176, “Selective inhibitors of cyclic AMP-specific phosphodiesterase: heterocycle-condensed purines” (J Med Chem, 1997).

Key:
[1] = biological target: Phosphodiesterase 1 (Homo sapiens, UniProt P54750+Q01064+Q14123); assay: Inhibitory activity against PDE1 from cerebral cortex; format: tissue-based
Procedure, shortened: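 PDE I (Ca2+/calmodulin-stimulated, cerebral cortex) and PDE III (cGMP-inhibited, heart) isolated by the Reeves method. […] IC50 fitted by nonlinear least squares. Final DMSO below 0.5%.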

[2] = biological target: Phosphodiesterase 4 (Homo sapiens, UniProt P27815+Q08499+Q07343+Q08493); assay: Inhibitory activity against Phosphodiesterase 4 from cerebral cortex.
[3] = biological target: Phosphodiesterase 3 (Homo sapiens, UniProt Q14432+Q13370); assay: Inhibitory activity against Phosphodiesterase 3 from heart.; format: protein assay
Procedure, shortened: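 PDE I (Ca2+/calmodulin-stimulated, cerebral cortex) and PDE III (cGMP-inhibited, heart) isolated by the Reeves method. IC50 fitted by nonlinear least squares. Final DMSO below 0.5%.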

[4] = species: Cavia porcellus; assay: Tested in vitro for tracheal relaxation; format: functional; conditions: Trachea
Procedure, shortened: (§1)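 Tracheal ring-chains from male Hartley guinea pigs (300–500 g), 37 °C Krebs–Henseleit pH 7.4, 95% O2–5% CO2, 0.5 g tension, isometric recording. After full relaxation with 1.0 μM isoprenaline and washout, spontaneous tone redeveloped. Cumulative compound concentrations then given, at least five spanning the EC50.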

[5] = species: Cavia porcellus; assay: Compound was tested in vitro for positive chronotropic action.; format: functional
Procedure, shortened: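 Isolated right atrium from male Hartley guinea pig (300–500 g) in Krebs–Henseleit, 95% O2–5% CO2, 25 °C, 0.5 g tension. Cumulative compound concentrations, at least five spanning the EC20. Beating rate recorded by cardiotachometer triggered by isometric contraction. Value is the concentration raising the unstimulated rate by 20% (EC20). DMSO below 0.5% final.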

[6] = test system: Suncus murinus; assay: Emetic effect in shrews at 10 mg/kg peroral dose, 3 of 3 animals affected; format: functional; conditions: route oral
[7] = test system: Suncus murinus; assay: (§2) Emetic effect in shrews at 30 mg/kg peroral dose, 0 of 3 animals affected; format: functional; conditions: route oral
[8] = test system: Suncus murinus; assay: Emetic effect in shrews at 100 mg/kg peroral dose, 0 of 3 animals affected; format: functional; conditions: route oral
[9] = test system: Suncus murinus; assay: as §2; format: functional; conditions: route oral; remark: listed apart in the source
[10] = test system: Suncus murinus; assay: Emetic effect in shrews at 30 mg/kg peroral dose, 3 of 3 animals affected; format: functional; conditions: route oral
[11] = species: Cavia porcellus; assay: In vitro positive chronotropic effect; format: functional
Procedure, shortened: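 Isolated right atrium from male Hartley guinea pigs (300–500 g) in Krebs–Henseleit, 25 °C, 95% O2–5% CO2, 0.5 g tension. Cumulative compound concentrations; beating rate recorded by cardiotachometer triggered by isometric contraction. EC20 is the concentration raising unstimulated rate by 20%, from over five concentrations. DMSO below 0.5% final.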

[12] = species: Cavia porcellus; assay: In vitro guinea pig tracheal relaxation; format: functional; conditions: Trachea; procedure, shortened: as §1
[13] = species: Cavia porcellus; assay: Negative inotropic response to adenosine in guinea pig left atrium; format: functional; conditions: Cardiac atrium, read-out: pA2 (converted)

Row | Compound | IC50 [1] | IC50 [2] | IC50 [3] | EC50 [4] | EC20 [5] | also measured
1 | CCCN1C(=O)N2CCCCN=C2c2[nH]cnc21 | > 100 µM | > 100 µM | > 100 µM | 53 µM | > 100 µM | –
2 | CCCn1cnc2c1c1nccn1c(=O)n2CCC | 14 µM | 1.9 µM | > 100 µM | 0.7 µM | 84 µM | –
3 | CCCn1c(=O)n2nnnc2c2[nH]cnc21 | > 100 µM | > 100 µM | > 100 µM | > 100 µM | > 100 µM | –
4 | CCCn1cnc2c1n(CCC)c(=O)n1nnnc21 | > 100 µM | 39 µM | > 100 µM | 68 µM | > 100 µM | –
5 | CCCn1cnc2c1c1nnnn1c(=O)n2CCC | > 100 µM | 18 µM | > 100 µM | 51 µM | > 100 µM | –
6 | CCCn1c(=O)n2ccnc2c2[nH]cnc21 | > 100 µM | 3.1 µM | > 100 µM | 1.6 µM | 90 µM | –
7 | CCCn1cnc2c1n(CCC)c(=O)n1ccnc21 | 40 µM | 1.4 µM | > 100 µM | 0.5 µM | 19 µM | Emesis [6]: 3
8 | CCCCn1c(=O)c2c(ncn2CC(C)=O)n(CCCC)c1=O [DENBUFYLLINE] | – | – | – | – | – | Emesis [10]: 3
9 | Nc1cc(-c2ccncc2)c[nH]c1=O [INAMRINONE] | > 300 µM | – | – | 7.4 µM | 62 µM | –
10 | CCCCOc1cc(CC2CNC(=O)N2)ccc1OC (stereo unspecified) [RO-201724] | > 300 µM | – | > 300 µM | – | – | EC20 [11]: > 100 µM; EC50 [12]: 0.12 µM
11 | COc1ccc(C2CNC(=O)C2)cc1OC1CCCC1 (stereo unspecified) [ROLIPRAM] | – | – | – | – | – | Emesis [6]: 3
12 | Cn1c(=O)c2nc[nH]c2n(C)c1=O.O [THEOPHYLLINE] | 356 µM | – | – | – | – | EC20 [11]: 88 µM; Kb [13]: 29.5 µM

More lines, main results first:

Row | IC50 [1] | IC50 [2] | IC50 [3] | EC50 [4] | Compound | EC20 [5] | also measured
13 | > 100 µM | 13 µM | > 100 µM | 2.5 µM | CCCN1C(=O)N2CCCCN=C2c2ncn(CCC)c21 | > 100 µM | –
14 | > 100 µM | 4.7 µM | > 100 µM | 2.1 µM | CCCN1C(=O)N2CCCN=C2c2ncn(CCC)c21 | > 100 µM | –
15 | > 100 µM | 49 µM | > 100 µM | 8.2 µM | CCCN1C(=O)N2CCCN=C2c2c1ncn2CCC | > 100 µM | –
16 | > 100 µM | > 100 µM | > 100 µM | 22 µM | CCCN1C(=O)N2CCCN=C2c2[nH]cnc21 | > 100 µM | –
17 | > 100 µM | > 100 µM | > 100 µM | 31 µM | CCCN1C(=O)N2CCN=C2c2[nH]cnc21 | > 100 µM | –
18 | > 100 µM | 5.1 µM | > 100 µM | 2.5 µM | CCCN1C(=O)N2CCN=C2c2c1ncn2CCC | > 100 µM | –
19 | > 100 µM | 1.6 µM | > 100 µM | 1 µM | CCCN1C(=O)N2CCN=C2c2ncn(CCC)c21 | > 100 µM | Emesis [7]: 0; Emesis [8]: 0; Emesis [9]: 0
